According to ChEMBL document CHEMBL4622841, “Structural modifications of indolinones bearing a pyrrole moiety and discovery of a multi-kinase inhibitor with potent antitumor activity” (Bioorg Med Chem, 2020):
The source made the active and inactive calls. The rule behind the calls is not given here.

Key:
[1] = test system: HT-29; experiment: Induction of apoptosis in human HT-29 cells assessed as late apoptotic cells at 0.3 uM incubated for 72 hrs by Annexin-V-FITC/propidium iodide staining-based flow cytometric analysis (reference value: 6.12%); assay type: functional
[2] = test system: MKN-74; experiment: Induction of apoptosis in human MKN74 cells assessed as early apoptotic cells at 3 uM incubated for 72 hrs by Annexin-V-FITC/propidium iodide staining-based flow cytometric analysis (reference value: 1.98%); assay type: functional
[3] = Inhibition of N-terminal GST-tagged human recombinant PDGFRalpha D842I mutant expressed in baculovirus-infected Sf9 cells using FAM-labeled peptide and ATP as substrate preincubated for 10 mins followed by substrate addition measured after 1 hr by mobility shift assay
[4] = target: Platelet-derived growth factor receptor beta (Homo sapiens, UniProt P09619); experiment: Inhibition of N-terminal GST-fused human PDGFRbeta cytoplasmic domain (557 to 1106 (end) residues) expressed in baculovirus expression system using FAM-labeled peptide and ATP as substrate preincubated for 10 mins followed by substrate addition measured after 1 hr by mobility shift assay
[5] = test system: HUVEC; experiment: Induction of apoptosis in human HUVEC cells assessed as late apoptotic cells at 1 uM incubated for 48 hrs by Annexin-V-FITC/propidium iodide staining-based flow cytometric analysis (reference value: 3.48%); assay type: functional
[6] = test system: HT-29; experiment: Inhibition of receptor tyrosine kinase in human HT-29 cells assessed as reduction in ERK phosphorylation at Thr202/Tyr204 residues at 3 uM after 24 hrs by Western blotting analysis; assay type: cell-based
Method in brief: (§1)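 Cells cultured overnight, then treated with compound at different concentrations for 24 h. About 1×10⁶ cells harvested and immunoblotted for p-AKT (Ser473), AKT, p-ERK (Thr202/Tyr204), ERK, with GAPDH as loading control. Detection by chemiluminescence and gel imaging. Blots shown are representative of several experiments.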

[7] = test system: HT-29; experiment: Induction of apoptosis in human HT-29 cells incubated for 72 hrs by Annexin-V-FITC/propidium iodide staining-based flow cytometric analysis; assay type: functional, cell-based
[8] = test system: MKN-74; experiment: Inhibition of colony formation in human MKN74 cells at 1 uM measured after 14 days by crystal violet staining-based assay; assay type: functional; conditions: MKN-74, 336 h
[9] = test system: HT-29; experiment: Induction of apoptosis in human HT-29 cells assessed as early apoptotic cells at 0.3 uM incubated for 72 hrs by Annexin-V-FITC/propidium iodide staining-based flow cytometric analysis (reference value: 3.18%); assay type: functional
[10] = target: Cyclin-dependent kinase 4 (Homo sapiens, UniProt P11802); experiment: Inhibition of CDK4 (unknown origin) using FAM-labeled peptide and ATP as substrate preincubated for 10 mins followed by substrate addition measured after 1 hr by mobility shift assay
[11] = test system: HepG2; experiment: Inhibition of colony formation in human HepG2 cells at 1 uM measured after 14 days by crystal violet staining-based assay; assay type: functional, cell-based
Method in brief: (§2)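 Cells plated and exposed to test agent at a range of concentrations for 14 days, then colonies counted. Colony formation expressed relative to vehicle-treated cells as mean ± SEM. Significance versus vehicle by unpaired two-tailed Student's t-test.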

[12] = Toxicity in nu/nu mouse xenografted with human HT-29 cells assessed as effect on body weight at 100 mg/kg, po qd for 18 days; assay type: organism-based; conditions: in vivo, 432 h
Method in brief: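 Female nu/nu mice, 4–6 weeks old, implanted subcutaneously in the right flank with HT-29 cells (2×10⁶/mL). Once tumours reached 200 mm³, mice randomised to groups (n = 6) and dosed orally once daily at 100 mg/kg for 18 days. Body weight monitored during treatment. Results given as mean ± SD.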

[13] = test system: HepG2; experiment: Induction of apoptosis in human HepG2 cells assessed as early apoptotic cells at 3 uM incubated for 72 hrs by Annexin-V-FITC/propidium iodide staining-based flow cytometric analysis (reference value: 1.08%); assay type: functional
[14] = target: Vascular endothelial growth factor receptor 1 (Homo sapiens, UniProt P17948); experiment: Inhibition of GST-tagged human recombinant VEGFR1 cytoplasmic domain (781 to 1338 residues) expressed in baculovirus expression system using FAM-labeled peptide and ATP as substrate preincubated for 10 mins followed by substrate addition measured after 1 hr by mobility shift assay
[15] = test system: MKN-74; experiment: Induction of apoptosis in human MKN74 cells assessed as early apoptotic cells at 1 uM incubated for 72 hrs by Annexin-V-FITC/propidium iodide staining-based flow cytometric analysis (reference value: 1.98%); assay type: functional
[16] = test system: HUVEC; experiment: Induction of apoptosis in human HUVEC cells assessed as early apoptotic cells at 3 uM incubated for 48 hrs by Annexin-V-FITC/propidium iodide staining-based flow cytometric analysis (reference value: 3.63%); assay type: functional
[17] = test system: MKN-74; experiment: Induction of apoptosis in human MKN74 cells assessed as late apoptotic cells at 1 uM incubated for 72 hrs by Annexin-V-FITC/propidium iodide staining-based flow cytometric analysis (reference value: 12.42%); assay type: functional
[18] = Half life in mouse liver microsomes; assay type: ADME, Microsome
[19] = test system: HepG2; experiment: Inhibition of colony formation in human HepG2 cells measured after 14 days by crystal violet staining-based assay; assay type: functional, cell-based; method in brief: as §2
[20] = target: Proto-oncogene tyrosine-protein kinase Src (Homo sapiens, UniProt P12931); experiment: Inhibition of SRC (unknown origin) using FAM-labeled peptide and ATP as substrate preincubated for 10 mins followed by substrate addition measured after 1 hr by mobility shift assay
[21] = test system: HepG2; experiment: Induction of apoptosis in human HepG2 cells assessed as late apoptotic cells at 1 uM incubated for 72 hrs by Annexin-V-FITC/propidium iodide staining-based flow cytometric analysis (reference value: 2.89%); assay type: functional
[22] = test system: HepG2; experiment: Inhibition of receptor tyrosine kinase in human HepG2 cells assessed as reduction in ERK phosphorylation at Thr202/Tyr204 residues at 3 uM after 24 hrs by Western blotting analysis; assay type: cell-based; method in brief: as §1
[23] = test system: MKN-74; experiment: Induction of apoptosis in human MKN74 cells assessed as viable cells at 0.3 uM incubated for 72 hrs by Annexin-V-FITC/propidium iodide staining-based flow cytometric analysis (reference value: 76.84%); assay type: functional; conditions: MKN-74, 72 h, read-out: Activity
[24] = test system: HUVEC; experiment: Induction of apoptosis in human HUVEC cells assessed as late apoptotic cells at 0.3 uM incubated for 48 hrs by Annexin-V-FITC/propidium iodide staining-based flow cytometric analysis (reference value: 3.48%); assay type: functional
[25] = test system: HUVEC; experiment: Induction of apoptosis in human HUVEC cells assessed as early apoptotic cells at 0.3 uM incubated for 48 hrs by Annexin-V-FITC/propidium iodide staining-based flow cytometric analysis (reference value: 3.63%); assay type: functional
[26] = target: Cyclin-dependent kinase 2 (Homo sapiens, UniProt P24941); experiment: Inhibition of CDK2 (unknown origin) at 1 uM using FAM-labeled peptide and ATP as substrate preincubated for 10 mins followed by substrate addition measured after 1 hr by mobility shift assay

Chain of Vascular endothelial growth factor receptor 1 (P17948 whole entry, the tested form may be a part): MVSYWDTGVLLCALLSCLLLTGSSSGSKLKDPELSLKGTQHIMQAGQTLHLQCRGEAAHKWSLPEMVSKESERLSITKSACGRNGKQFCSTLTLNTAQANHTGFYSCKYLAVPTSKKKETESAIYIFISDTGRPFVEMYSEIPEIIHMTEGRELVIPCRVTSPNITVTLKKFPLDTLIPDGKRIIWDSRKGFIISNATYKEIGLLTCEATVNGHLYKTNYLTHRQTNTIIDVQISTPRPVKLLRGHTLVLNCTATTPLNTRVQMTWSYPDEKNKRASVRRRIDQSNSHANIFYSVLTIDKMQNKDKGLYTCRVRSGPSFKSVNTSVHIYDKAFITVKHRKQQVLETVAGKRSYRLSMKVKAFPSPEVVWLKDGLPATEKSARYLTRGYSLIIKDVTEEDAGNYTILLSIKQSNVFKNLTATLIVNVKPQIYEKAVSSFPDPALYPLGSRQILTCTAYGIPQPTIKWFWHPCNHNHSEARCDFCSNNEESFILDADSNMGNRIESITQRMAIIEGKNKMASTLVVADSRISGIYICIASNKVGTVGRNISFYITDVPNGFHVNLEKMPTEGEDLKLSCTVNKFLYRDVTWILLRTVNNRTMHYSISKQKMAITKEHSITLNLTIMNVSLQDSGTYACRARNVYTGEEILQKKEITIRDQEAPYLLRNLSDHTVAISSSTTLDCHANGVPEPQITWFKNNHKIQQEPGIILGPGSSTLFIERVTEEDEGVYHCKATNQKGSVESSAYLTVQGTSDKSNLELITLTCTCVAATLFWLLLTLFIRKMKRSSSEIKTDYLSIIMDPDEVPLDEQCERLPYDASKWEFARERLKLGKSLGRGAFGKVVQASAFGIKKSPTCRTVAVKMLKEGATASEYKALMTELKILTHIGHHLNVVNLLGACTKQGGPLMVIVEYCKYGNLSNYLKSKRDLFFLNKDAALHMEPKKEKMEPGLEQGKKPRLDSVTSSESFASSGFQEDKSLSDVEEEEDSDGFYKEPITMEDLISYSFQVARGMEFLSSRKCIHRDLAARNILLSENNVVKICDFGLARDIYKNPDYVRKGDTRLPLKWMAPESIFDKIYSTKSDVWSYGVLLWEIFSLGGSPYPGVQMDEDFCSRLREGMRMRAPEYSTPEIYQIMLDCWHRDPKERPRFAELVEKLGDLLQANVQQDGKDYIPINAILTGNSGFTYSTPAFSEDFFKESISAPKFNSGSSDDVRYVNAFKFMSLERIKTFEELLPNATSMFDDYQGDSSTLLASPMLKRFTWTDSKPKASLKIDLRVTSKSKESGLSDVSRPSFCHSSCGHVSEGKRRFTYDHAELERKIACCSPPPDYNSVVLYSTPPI
Chain of Proto-oncogene tyrosine-protein kinase Src (P12931 2-536 limits assumed): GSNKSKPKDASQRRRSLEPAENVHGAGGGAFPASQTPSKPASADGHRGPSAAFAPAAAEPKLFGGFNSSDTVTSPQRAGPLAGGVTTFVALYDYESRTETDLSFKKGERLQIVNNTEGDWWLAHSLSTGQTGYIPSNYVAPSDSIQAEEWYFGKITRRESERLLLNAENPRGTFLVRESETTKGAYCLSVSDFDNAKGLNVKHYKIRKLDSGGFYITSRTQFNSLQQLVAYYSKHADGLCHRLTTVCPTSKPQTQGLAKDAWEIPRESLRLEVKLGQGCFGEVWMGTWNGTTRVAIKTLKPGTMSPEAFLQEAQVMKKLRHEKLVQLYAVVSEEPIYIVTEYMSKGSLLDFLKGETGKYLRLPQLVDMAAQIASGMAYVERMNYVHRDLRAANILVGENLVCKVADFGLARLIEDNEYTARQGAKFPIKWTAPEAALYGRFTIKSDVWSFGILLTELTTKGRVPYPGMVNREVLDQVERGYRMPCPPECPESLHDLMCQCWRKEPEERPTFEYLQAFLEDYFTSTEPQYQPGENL
Chain of Platelet-derived growth factor receptor beta (P09619 whole entry, the tested form may be a part): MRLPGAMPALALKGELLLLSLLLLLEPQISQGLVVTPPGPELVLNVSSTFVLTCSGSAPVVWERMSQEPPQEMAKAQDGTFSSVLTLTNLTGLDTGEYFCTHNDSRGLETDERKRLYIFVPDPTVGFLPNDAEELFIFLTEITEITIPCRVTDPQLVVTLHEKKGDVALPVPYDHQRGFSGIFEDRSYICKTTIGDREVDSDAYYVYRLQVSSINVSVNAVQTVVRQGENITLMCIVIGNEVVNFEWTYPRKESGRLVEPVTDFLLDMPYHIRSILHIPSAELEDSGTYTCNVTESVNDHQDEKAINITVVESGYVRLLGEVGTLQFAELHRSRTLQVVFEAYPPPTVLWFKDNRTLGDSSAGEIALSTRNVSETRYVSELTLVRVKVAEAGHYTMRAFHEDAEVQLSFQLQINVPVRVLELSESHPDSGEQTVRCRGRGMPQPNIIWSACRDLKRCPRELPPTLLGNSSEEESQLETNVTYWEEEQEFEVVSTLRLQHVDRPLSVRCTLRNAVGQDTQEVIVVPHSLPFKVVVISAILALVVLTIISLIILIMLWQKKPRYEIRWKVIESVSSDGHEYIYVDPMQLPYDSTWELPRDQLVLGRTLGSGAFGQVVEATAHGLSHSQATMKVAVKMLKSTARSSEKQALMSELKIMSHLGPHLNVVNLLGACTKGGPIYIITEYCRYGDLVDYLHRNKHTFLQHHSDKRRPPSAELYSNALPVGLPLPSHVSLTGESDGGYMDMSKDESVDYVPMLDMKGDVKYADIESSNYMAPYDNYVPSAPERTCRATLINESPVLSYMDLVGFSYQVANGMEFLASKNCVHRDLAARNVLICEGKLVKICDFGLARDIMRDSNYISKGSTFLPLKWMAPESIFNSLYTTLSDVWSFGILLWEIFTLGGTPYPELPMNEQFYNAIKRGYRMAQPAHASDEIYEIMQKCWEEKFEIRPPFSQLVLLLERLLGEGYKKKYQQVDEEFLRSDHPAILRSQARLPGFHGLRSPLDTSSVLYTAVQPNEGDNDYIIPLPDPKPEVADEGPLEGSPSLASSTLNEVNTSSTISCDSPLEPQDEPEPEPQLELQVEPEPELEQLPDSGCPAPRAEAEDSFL
Chain of Cyclin-dependent kinase 4 (P11802 whole entry): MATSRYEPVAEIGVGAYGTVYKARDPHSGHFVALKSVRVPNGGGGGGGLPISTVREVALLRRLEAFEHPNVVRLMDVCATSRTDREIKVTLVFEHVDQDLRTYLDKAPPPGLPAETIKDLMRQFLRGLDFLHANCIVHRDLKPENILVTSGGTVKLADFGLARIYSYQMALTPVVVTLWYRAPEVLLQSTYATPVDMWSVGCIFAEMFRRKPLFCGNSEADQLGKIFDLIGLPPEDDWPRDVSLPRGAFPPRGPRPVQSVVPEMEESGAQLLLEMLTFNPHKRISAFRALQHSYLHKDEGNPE

Structure (SMILES): COC(=O)c1ccc2c(c1)NC(=O)/C2=C(\Nc1ccc(-n2c(C)ccc2CN2CCN(C)CC2)cc1)c1ccccc1
- Activity [1]: 11.99%
- Activity [2]: 8.01%
- IC50 [3]: 7 nM
- IC50 [4]: 9.9 nM
- Activity [5]: 3.09%
- inhibition [6]: Active
- Activity [7]: Dose-dependent effect
- inhibition at 1 µM [8]: 100%
- Activity [9]: 3.35%
- IC50 [10]: > 1000 nM
- inhibition [11]: Active
- Activity [12]: Non-Toxic
- Activity [13]: 16.52%
- IC50 [14]: 31 nM
- Activity [15]: 5.73%
- Activity [16]: 55.63%
- Activity [17]: 22.1%
- half-life [18]: 12.5 min
- inhibition [19]: Dose-dependent effect
- IC50 [20]: 178 nM
- Activity [21]: 61.54%
- inhibition [22]: Active
- viability at 0.3 µM [23]: 73.5%
- Activity [24]: 2.76%
- Activity [25]: 2.36%
- inhibition [26]: inactive
